13 compounds from PMC5483893 (Journal of Medicinal Chemistry, 2017) can be followed below.

The subject of assay [1] is total α-tubulin in QBI-293 cells. Kind of assay: Total α-tubulin ELISA. The format is cell-based. The note with it: at doses typically required to induce an elevation in AcTub. The essentials: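 QBI-293 cells were plated at 6 × 10⁵ cells/well, grown overnight at 37 °C and 5% CO₂, then given fresh medium with vehicle (DMSO) or 1 and 10 μM test compound for 4 h. Lysis was in RIPA with protease inhibitors, 1 mM PMSF and 1 μM TSA, followed by 100000g for 30 min at 4 °C. Supernatant was BCA-normalized and α-tubulin measured by ELISA as fold-change versus vehicle. Samples were run at least in triplicate; significance was by two-tailed unpaired t test.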

In assay [2] the test system is acetylated α-tubulin (AcTub) in QBI-293 cells. Kind of assay: Acetyl-tubulin assay. The format is cell-based. The note with it: for shape of concentration–response in the AcTub assay: comparison of 1 and 10 μM. The procedure, abridged:
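QBI-293 cells kept at 37 °C, 5% CO₂, trypsinised and plated at 6 × 10⁵ cells/well, then exposed overnight-later to vehicle (DMSO) or test compound for 4 h. Lysis in RIPA with protease inhibitors, 1 mM PMSF and 1 μM TSA; 100000g spin, 30 min, 4 °C. BCA protein, then AcTub ELISA. Fold-change versus vehicle, at least triplicate, two-tailed unpaired t test.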

Assay [3] concerns COX-derived PGD2 and PGE2 in RBL-1 cells. The format is cell-based, rat.

Take `COc1cc(F)c(-c2c(Cl)nc(C)n2-c2ccc(Cl)cc2)c(F)c1` [Compound 2, 4-Chloro-1-(4-chlorophenyl)-5-(2,6-difluoro-4-methoxyphenyl)-2-methyl-1H-imidazole]: the “effect on total α-tubulin levels” value in assay [1] is given as “cause a significant reduction in total α-tubulin levels”. The “shape of concentration–response in the AcTub assay” value (“shape of concentration–response” for short) in assay [2] is “bell-shaped concentration–response relationship”.
Take `Cc1nc(Cl)n(-c2ccc(Cl)cc2)c1-c1c(F)ccc(Cl)c1F` [Compound 30, 2-Chloro-5-(3-chloro-2,6-difluorophenyl)-1-(4-chlorophenyl)-4-methyl-1H-imidazole]: the “effect on total α-tubulin levels” value in assay [1] is “cause a significant reduction in total α-tubulin levels”.
Take `Cc1ncc(-c2c(F)ccc(F)c2F)n1-c1ccc(Cl)cc1` [Compound 34, 1-(4-Chlorophenyl)-2-methyl-5-(2,3,6-trifluorophenyl)-1H-imidazole]: the “effect on total α-tubulin levels” value in assay [1] is on record as “cause a significant reduction in total α-tubulin levels”.
Take `COc1ccc(-c2cncn2-c2ccc(Cl)cc2)cc1` [Compound 51, 1-(4-Chlorophenyl)-5-(4-methoxyphenyl)-1H-imidazole]: the “inhibition of the combined PGD2/PGE2 synthesis” value in assay [3] (RBL-1 cell assay, tested at 10 μM) was “near complete inhibition”. Further, the “MT activity (AcTub increase), inactive compounds” value in assay [2] (QBI-293 cells, 1 and 10 μM) is reported as “essentially devoid of MT activity”.
Turning to `COc1cc(F)c(-c2c(Cl)nc(Cl)n2-c2ccc(Cl)cc2)c(F)c1` [Compound 58, 2,4-Dichloro-1-(4-chlorophenyl)-5-(2,6-difluoro-4-methoxyphenyl)-1H-imidazole], the “effect on total α-tubulin levels” value in assay [1] is “cause a significant reduction in total α-tubulin levels”. In assay [2], the “shape of concentration–response” value is “bell-shaped concentration–response relationship”.
Consider `Cc1ccc(F)c(-c2c(Cl)ncn2-c2ccc(Cl)cc2)c1F` [Compound 62, 4-Chloro-1-(4-chlorophenyl)-5-(2,6-difluoro-3-methylphenyl)-1H-imidazole], for which the “effect on total α-tubulin levels” value in assay [1] is listed as “cause a significant reduction in total α-tubulin levels”.
With `Cc1ccc(F)c(-c2cnc(Cl)n2-c2ccc(Cl)cc2)c1F` [Compound 63, 2-Chloro-1-(4-chlorophenyl)-5-(2,6-difluoro-3-methylphenyl)-1H-imidazole], the “effect on total α-tubulin levels” value in assay [1] is “cause a significant reduction in total α-tubulin levels”.
For the compound `Cc1nc(Cl)c(-c2c(F)ccc(Cl)c2F)n1-c1ccc(Cl)cc1` [Compound 65, 4-Chloro-5-(3-chloro-2,6-difluorophenyl)-1-(4-chlorophenyl)-2-methyl-1H-imidazole], in assay [1], the “effect on total α-tubulin levels” value is “cause a significant reduction in total α-tubulin levels”.
As for `Fc1ccc(Cl)c(F)c1-c1cnc(Cl)n1-c1ccc(Cl)cc1` [Compound 66, 2-Chloro-5-(3-chloro-2,6-difluorophenyl)-1-(4-chlorophenyl)-1H-imidazole], the “effect on total α-tubulin levels” value in assay [1] was “cause a significant reduction in total α-tubulin levels”.
For `Cc1nc(Cl)c(-c2c(F)ccc(F)c2F)n1-c1ccc(Cl)c(F)c1` [Compound 71, 4-Chloro-1-(4-chloro-3-fluorophenyl)-2-methyl-5-(2,3,6-trifluorophenyl)-1H-imidazole], the “effect on total α-tubulin levels” value in assay [1] is “cause a significant reduction in total α-tubulin levels”. For the same compound, the “shape of concentration–response” value in assay [2] is recorded as “bell-shaped concentration–response relationship”.
On to `Fc1cc(F)c(-c2c(Cl)ncn2-c2ccc(Cl)nc2)c(F)c1` [Compound 73, 2-Chloro-5-(4-chloro-5-(2,4,6-trifluorophenyl)-1H-imidazol-1-yl)pyridine], for which the “effect on total α-tubulin levels” value in assay [1] is listed as “cause a significant reduction in total α-tubulin levels”.
For the compound `Cc1nc(Cl)c(-c2c(F)cccc2F)n1-c1ccc(Cl)cc1` [Compound 85, 4-Chloro-1-(4-chlorophenyl)-5-(2,6-difluorophenyl)-2-methyl-1H-imidazole], in assay [1], the “effect on total α-tubulin levels” value was “cause a significant reduction in total α-tubulin levels”.
Consider `Fc1cccc(F)c1-c1c(Cl)nc(Cl)n1-c1ccccc1Cl` [Compound 104, 2,4-Dichloro-1-(2-chlorophenyl)-5-(2,6-difluorophenyl)-1H-imidazole], for which the “inhibition in the PGD2/PGE2 assay” value in assay [3] (RBL-1 cells) is given as greater than 50%. Besides, in assay [2] (1 or 10 μM), the “elevation in AcTub without decrease of α-tubulin” value is reported as “produce an elevation in AcTub at 1 or 10 μM without decreasing α-tubulin level”.
